ChEMBL document CHEMBL2331340, “Novel antitumor indolizino[6,7-b]indoles with multiple modes of action: DNA cross-linking and topoisomerase I and II inhibition” (J Med Chem, 2013)
Values belong to the compound of their own block, whether it stands above or below them. The source made the active and inactive calls. No cut-off for these calls is given here.

Assays:
[1] = molecular target: DNA topoisomerase 2-alpha (Homo sapiens) (UniProt P11388); conditions: 50 to 200 uM
MX1 [2] = experiment: Cytotoxicity against human MX1 cells after 72 hrs by SRB assay; assay type: functional, cell-based; conditions: MX1, 72 h
PC-3 = experiment: Cytotoxicity against human PC3 cells after 72 hrs by Alamar blue assay; assay type: functional, cell-based; conditions: PC-3, 72 h
In short: (§1)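 Cells exposed to compound for 72 h, then Alamar blue added with a further 10−12 h at 37 °C and a spectrophotometric read. IC50 from six or seven concentrations by median-effect analysis; mean ± STDEV, n = 3. CL141T is a line derived from a patient lung tumor passaged as a SCID mouse xenograft.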

CCRF-CEM = experiment: Cytotoxicity against human CCRF-CEM cells after 72 hrs by XTT assay; assay type: functional, cell-based
In short: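 CCRF-CEM T-ALL cells incubated with compound for 72 h. XTT with phenazine methosulfate then added for 6 h at 37 °C, absorbance read at 450 and 630 nm. IC50 from six or seven concentrations by median-effect analysis; mean ± STDEV, n = 3.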

[3] = molecular target: T1, DNA topoisomerase 1 (Homo sapiens) (UniProt P11387); experiment: Inhibition of DNA topoisomerase 1 (unknown origin)-mediated relaxation of supercoiled pHOT DNA at 25 to 200 uM after 30 to 45 mins by agarose gel electrophoresis
T1 sequence (whole entry): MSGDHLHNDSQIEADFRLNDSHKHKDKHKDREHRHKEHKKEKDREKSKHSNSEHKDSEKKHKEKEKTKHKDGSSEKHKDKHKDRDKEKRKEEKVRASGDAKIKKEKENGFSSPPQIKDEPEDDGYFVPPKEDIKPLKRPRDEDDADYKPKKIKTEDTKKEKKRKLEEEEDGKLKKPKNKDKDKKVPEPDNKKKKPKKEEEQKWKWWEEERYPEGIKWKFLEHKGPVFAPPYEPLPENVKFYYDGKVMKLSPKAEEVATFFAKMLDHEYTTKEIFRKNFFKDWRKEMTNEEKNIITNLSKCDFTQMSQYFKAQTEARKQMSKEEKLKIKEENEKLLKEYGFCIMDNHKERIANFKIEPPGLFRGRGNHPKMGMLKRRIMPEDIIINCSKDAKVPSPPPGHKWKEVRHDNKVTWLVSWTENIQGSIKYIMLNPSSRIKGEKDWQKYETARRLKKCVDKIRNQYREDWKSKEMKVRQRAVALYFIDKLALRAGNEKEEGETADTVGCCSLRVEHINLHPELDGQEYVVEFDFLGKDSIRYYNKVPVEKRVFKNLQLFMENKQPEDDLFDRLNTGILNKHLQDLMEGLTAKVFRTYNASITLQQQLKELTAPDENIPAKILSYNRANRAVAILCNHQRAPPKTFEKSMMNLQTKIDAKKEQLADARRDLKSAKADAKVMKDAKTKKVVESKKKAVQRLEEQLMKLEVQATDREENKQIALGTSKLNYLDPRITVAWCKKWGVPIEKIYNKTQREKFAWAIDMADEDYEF
In short: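 Supercoiled pHOT DNA (200 ng) and compound in 10 mM Tris-HCl pH 7.9 with 1 mM EDTA at 37 °C. Reaction started with 1 unit topo I, run 30−45 min, stopped with 10% SDS. Products separated on 1% agarose at 50 V for 90 min and stained with ethidium bromide.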

[4] = molecular target: DNA topoisomerase 2-alpha (Homo sapiens) (UniProt P11388); experiment: Inhibition of DNA topoisomerase 2 (unknown origin)-mediated relaxation of supercoiled pHOT DNA after 30 to 45 mins by agarose gel electrophoresis
In short: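 Supercoiled pHOT DNA (125 ng) with compound in buffer stated as 0.5 M Tris-HCl pH 8.0, 1.5 M NaCl, 100 mM MgCl2, 5 mM DTT, 300 μg/mL BSA, 20 mM ATP, at 37 °C. Methods state 6 units topo II, figure legend 5 units; 30−45 min, SDS stop. Products run on 1% agarose and stained with ethidium bromide.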

MES-SA = experiment: Resistance factor, ratio of IC50 for human MES-SA/Dx5 cells to IC50 for human MES-SA cells; assay type: functional
[5] = Resistance factor, ratio of IC50 for human KB-VIN10 cells to IC50 for human KB cells; assay type: functional
[6] = Cytotoxicity against human MES-SA/Dx5 cells after 72 hrs by Presto Blue assay; assay type: functional, cell-based; conditions: MES-SA/Dx5, 72 h
In short: (§2)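 MES-SA and doxorubicin-resistant MES-SA/dx5 cells exposed for 72 h, then PrestoBlue added for 3 h at 37 °C, absorbance read at 570 and 600 nm. IC50 by median-effect analysis of six or seven concentrations; mean ± STDEV of three to six independent experiments.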

[7] = Cytotoxicity against human MES-SA cells after 72 hrs by Presto Blue assay; assay type: functional, cell-based
In short: as §2

[8] = Cytotoxicity against human HEL299 cells; assay type: cell-based; conditions: HEL 299
HT-29 = experiment: Cytotoxicity against human HT-29 cells after 72 hrs by Alamar blue assay; assay type: functional, cell-based; conditions: HT-29, 72 h
In short: as §1

A549 = experiment: Cytotoxicity against human A549 cells after 72 hrs by Alamar blue assay; assay type: functional, cell-based; conditions: A549, 72 h
In short: as §1

[9] = Cytotoxicity against human CL141T cells after 72 hrs by Alamar blue assay; assay type: functional, cell-based
In short: as §1

HCT-116 = experiment: Cytotoxicity against human HCT116 cells after 72 hrs by Alamar blue assay; assay type: functional, cell-based; conditions: HCT-116, 72 h
In short: as §1

[10] = Cytotoxicity against human OECM1 cells after 72 hrs by Alamar blue assay; assay type: functional, cell-based; conditions: OECM1, 72 h
In short: as §1

KB = experiment: Cytotoxicity against human KB cells after 72 hrs by Alamar blue assay
[11] = Cytotoxicity against human KB-VIN10 cells after 72 hrs by Alamar blue assay; conditions: KB-VIN10, 72 h
Escherichia coli = experiment: Induction of Escherichia coli pEGFP-N1 DNA interstrand cross-linking at 1 to 10 uM after 2 hrs by alkaline agarose gel shift assay
In short: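 Plasmid pEGFP-N1 DNA (1500 ng) incubated with compound at 1, 5 and 10 μM in 3 mM NaCl/1 mM sodium phosphate pH 7.4/1 mM EDTA, 2 h at 37 °C. DNA then BamHI-linearized, EtOH-precipitated, denatured in 0.5 N NaOH/10 mM EDTA, run on 0.8% alkaline agarose at 4 °C (18 V, 22 h), stained with ethidium bromide.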

NCI-H460 [12] = experiment: Induction of apoptosis in human H460 cells assessed as increase in cleaved PARP expression at IC50 after 24 to 72 hrs by Western blotting analysis; assay type: functional, cell-based
In short: (§3)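 H460 cells treated at IC50 for 24 and 72 h. Lysate proteins separated by SDS-PAGE and blotted to nitrocellulose, blocked in 5% milk/PBST. Primary antibodies to caspase-3, caspase-7, PARP (full-length and cleaved) and β-actin applied for 1 h at room temperature or overnight at 4 °C; HRP secondary with ECL detection.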

NCI-H460 [13] = experiment: Induction of apoptosis in human H460 cells assessed as increase in cleaved caspase 7 expression at IC50 after 24 to 72 hrs by Western blotting analysis; assay type: functional, cell-based
In short: as §3

NCI-H460 [14] = experiment: Induction of apoptosis in human H460 cells assessed as increase in cleaved caspase 3 expression at IC50 after 24 to 72 hrs by Western blotting analysis; assay type: functional, cell-based
In short: as §3

NCI-H460 [15] = experiment: Induction of apoptosis in human H460 cells assessed as increase in apoptotic cells at IC50 after 72 hrs by annexin V-FITC/propidium iodide staining-based FACS flow cytometric analysis (reference value: 9.29%); assay type: functional
NCI-H460 [16] = experiment: Induction of apoptosis in human H460 cells assessed as increase in apoptotic cells at IC50 after 24 hrs by annexin V-FITC/propidium iodide staining-based FACS flow cytometric analysis (reference value: 4.1%); assay type: functional
[17] = Cell cycle arrest in human CL141T cells assessed as accumulation at sub-G1 phase at 0.5 x IC50 to 2 x IC50 after 72 hrs by propidium iodide staining-based FACS flow cytometric analysis; assay type: functional
In short: (§4)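 CL141T cells treated at 0.5-, 1- and 2-fold IC50 for 24, 48 and 72 h. Cells fixed in ice-cold 70% EtOH, then stained with 4 μg/mL propidium iodide in PBS with 1% Triton X-100 and 0.1 mg/mL RNase A. Phase distribution from flow cytometry DNA histograms; sub-G1 fraction scored as well.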

[18] = Cell cycle arrest in human CL141T cells assessed as accumulation at G2/M phase at 2 x IC50 after 24 hrs by propidium iodide staining-based FACS flow cytometric analysis; assay type: functional
In short: as §4

[19] = Cell cycle arrest in human CL141T cells assessed as accumulation at G2/M phase at 0.5 x IC50 to 1 x IC50 after 48 to 72 hrs by propidium iodide staining-based FACS flow cytometric analysis; assay type: functional
In short: as §4

[20] = Cell cycle arrest in human CL141T cells assessed as accumulation at S phase at 1 x IC50 to 2 x IC50 after 24 hrs by propidium iodide staining-based FACS flow cytometric analysis; assay type: functional
In short: as §4

[21] = Cell cycle arrest in human CL141T cells assessed as accumulation at S phase at 0.5 x IC50 after 24 hrs by propidium iodide staining-based FACS flow cytometric analysis; assay type: functional
In short: as §4

[22] = Cell cycle arrest in human CL141T cells assessed as accumulation at G1 phase at 1 x IC50 to 2 x IC50 after 24 hrs by propidium iodide staining-based FACS flow cytometric analysis; assay type: functional
In short: as §4

Mus musculus = experiment: Toxicity in nude mouse xenografted with human MX1 cells assessed as body weight loss at 25 mg/kg, iv qd administered 3 days measured for 20 days; assay type: organism-based; set-up: dose 25 mg/kg, route intravenous; conditions: in vivo, 480 h
MX1 [23] = experiment: Antitumor activity against human MX1 cells xenografted in nude mouse assessed as tumor growth inhibition at 25 mg/kg, iv qd administered 3 days measured on day 20 relative to vehicle-treated control; assay type: functional; conditions: read-out: TGI
[24] = Cytotoxicity against human H460 cells after 72 hrs by Alamar blue assay; assay type: functional, cell-based; conditions: NCI-H460, 72 h
In short: as §1

Chain of DNA topoisomerase 2-alpha (Homo sapiens) (P11388 whole entry): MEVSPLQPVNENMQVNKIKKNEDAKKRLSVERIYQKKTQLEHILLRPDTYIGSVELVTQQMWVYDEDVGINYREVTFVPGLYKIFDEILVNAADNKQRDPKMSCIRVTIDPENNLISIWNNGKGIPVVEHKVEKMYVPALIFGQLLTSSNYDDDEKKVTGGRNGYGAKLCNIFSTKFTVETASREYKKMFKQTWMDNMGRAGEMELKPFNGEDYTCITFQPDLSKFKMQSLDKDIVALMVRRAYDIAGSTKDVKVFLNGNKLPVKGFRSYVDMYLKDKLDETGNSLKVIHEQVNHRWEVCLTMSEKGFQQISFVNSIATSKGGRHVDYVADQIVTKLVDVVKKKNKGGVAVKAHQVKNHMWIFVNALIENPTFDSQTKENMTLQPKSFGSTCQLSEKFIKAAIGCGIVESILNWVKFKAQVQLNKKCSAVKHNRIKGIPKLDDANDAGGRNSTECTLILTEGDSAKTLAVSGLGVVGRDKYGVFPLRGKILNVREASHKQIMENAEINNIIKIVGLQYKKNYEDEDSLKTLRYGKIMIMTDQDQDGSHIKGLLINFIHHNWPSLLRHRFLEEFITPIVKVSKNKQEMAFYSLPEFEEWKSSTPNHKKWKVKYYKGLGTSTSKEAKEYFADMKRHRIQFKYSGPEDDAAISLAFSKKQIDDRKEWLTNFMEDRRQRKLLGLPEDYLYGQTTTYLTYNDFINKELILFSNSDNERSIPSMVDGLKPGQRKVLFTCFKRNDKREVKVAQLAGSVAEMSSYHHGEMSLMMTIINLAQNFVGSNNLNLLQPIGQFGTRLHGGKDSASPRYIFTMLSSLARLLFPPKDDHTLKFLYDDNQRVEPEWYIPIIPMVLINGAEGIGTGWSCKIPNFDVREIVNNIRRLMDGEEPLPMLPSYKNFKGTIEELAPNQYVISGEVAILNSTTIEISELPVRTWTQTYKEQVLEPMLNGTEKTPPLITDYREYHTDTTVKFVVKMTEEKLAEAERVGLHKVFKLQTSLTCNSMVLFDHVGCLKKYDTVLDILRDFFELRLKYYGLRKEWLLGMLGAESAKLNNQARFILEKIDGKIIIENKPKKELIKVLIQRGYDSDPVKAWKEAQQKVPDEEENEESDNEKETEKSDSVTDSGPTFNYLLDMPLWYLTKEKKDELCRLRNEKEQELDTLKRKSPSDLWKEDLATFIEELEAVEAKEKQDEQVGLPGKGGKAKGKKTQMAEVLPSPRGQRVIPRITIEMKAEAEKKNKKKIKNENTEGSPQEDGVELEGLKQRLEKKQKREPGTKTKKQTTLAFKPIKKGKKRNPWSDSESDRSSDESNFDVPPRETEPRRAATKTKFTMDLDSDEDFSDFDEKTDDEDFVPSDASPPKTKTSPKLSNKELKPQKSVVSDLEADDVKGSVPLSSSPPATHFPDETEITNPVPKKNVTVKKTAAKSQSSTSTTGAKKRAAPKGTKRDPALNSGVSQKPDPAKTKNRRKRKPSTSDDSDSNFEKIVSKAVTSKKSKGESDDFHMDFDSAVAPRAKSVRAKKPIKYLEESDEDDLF

inhibition [1]: Active
Compound: COc1cc([C@@H]2c3cc4c(cc3[C@@H](O[C@@H]3O[C@@H]5CO[C@@H](C)O[C@H]5[C@H](O)[C@H]3O)[C@H]3COC(=O)[C@H]23)OCO4)cc(OC)c1O

inhibition [3]: Active
inhibition [4]: Dose-dependent effect
Compound: CCNC(=O)OCc1c(COC(=O)NCC)c2n(c1C)Cc1c(c3ccccc3n1C)C2
IC50 (MX1 [2]): 460 nM
IC50 (PC-3): 4110 nM
IC50 (CCRF-CEM): 40 nM
Ratio IC50 (MES-SA): 0.36
Ratio IC50 [5]: 0.94
IC50 [6]: 280 nM
IC50 [7]: 780 nM
IC50 [8]: 15500 nM
IC50 (HT-29): 11300 nM
IC50 (A549): 4830 nM
IC50 [9]: 2840 nM
IC50 (HCT-116): 2330 nM
IC50 [10]: 1900 nM
IC50 (KB): 2750 nM
IC50 [11]: 2600 nM

Activity (Escherichia coli): Active
Compound: CCn1c2c(c3ccccc31)Cc1c(CO)c(CO)c(C)n1C2
IC50 (PC-3): 2660 nM
IC50 (CCRF-CEM): 100 nM
Activity (NCI-H460 [12]): Active
Activity (NCI-H460 [13]): Active
Activity (NCI-H460 [14]): Active
Activity (NCI-H460 [15]): 43.52%
Activity (NCI-H460 [16]): 12.92%
Activity [17]: Active
Activity [18]: inactive
Activity [19]: Active
Activity [20]: Active
Activity [21]: Active
Activity [22]: Active
Activity (Mus musculus): Toxic
inhibition in vivo at 25 mg/kg (MX1 [23]): > 99%
Ratio IC50 (MES-SA): 0.6
Ratio IC50 [5]: 0.62
IC50 [6]: 240 nM
IC50 [7]: 400 nM
IC50 [8]: 2240 nM
IC50 (HT-29): 6150 nM
IC50 [24]: 730 nM
IC50 (A549): 2970 nM
IC50 [9]: 790 nM
IC50 (HCT-116): 1710 nM
IC50 [10]: 1170 nM
IC50 (KB): 1470 nM
IC50 [11]: 900 nM
